Measured values from different studies.
Protocols differ between the studies behind these lines.
GAK: Cyclin-G-associated kinase (GAK, Homo sapiens, UniProt O14976)
AMY2: Pancreatic alpha-amylase (AMY2, Sus scrofa, UniProt P00690)
PADI3: Protein-arginine deiminase type-3 (PADI3, Homo sapiens, UniProt Q9ULW8)
RIPK1: Receptor-interacting serine/threonine-protein kinase 1 (RIPK1, Homo sapiens, UniProt Q13546)
KRAS G12C: GTPase KRas (KRAS, Homo sapiens, UniProt P01116, G12C)
Maoa: Amine oxidase [flavin-containing] A (Maoa, Rattus norvegicus, UniProt P21396)

| SMILES | target | assay | setting | endpoint | value |
| --- | --- | --- | --- | --- | --- |
| Fc1cccc(Nc2ccnc3ccc(C(F)(F)F)cc23)c1 | GAK | thermal stability, DSF | 10 µM | ΔTm | 4.3 °C |
| COc1cc(C=Cc2cc(-c3ccccc3)nc(O)n2)ccc1O | AMY2 | enzyme activity, inhibitor, absorbance | 5 µg/mL | inhibition | 76.3% |
| O=S(=O)(Nc1nccs1)c1ccc(N=NN(O)c2ccccc2)cc1 | AMY2 | enzyme activity, inhibitor | 60 µg/mL | inhibition | 15.8% |
| CC(C)(C)n1nnc([C@H](CCCNC(=N)CCl)NC(=O)c2ccccc2C(=O)O)n1 | PADI3 | enzyme activity, inhibitor | – | kinact/KI | 292 M⁻¹ s⁻¹ |
| NC(=O)[C@H](CCCN=C(N)N)NC(=O)c1ccccc1 | PADI3 | enzyme activity, substrate | – | Km | 13900 µM |
| Cn1c2c(c3ccc(Cl)c(Cl)c31)C(C#N)C1(CCNCC1)NC2=O (racemic) | Serine/threonine-protein kinase DCLK1 (DCLK1, Homo sapiens, UniProt O15075) | thermal stability, DSF | 10 µM | ΔTm | 0.9 °C |
| CCCOc1ccc(OC)c(F)c1C(=O)c1ccc(C(=O)N[C@@H]2CNC[C@H]2NC(=O)c2ccc3[nH]ncc3c2)cc1 | Serine/threonine-protein kinase MRCK beta (CDC42BPB, Homo sapiens, UniProt Q9Y5S2) | enzyme activity, inhibitor | 0.5 µM | remaining activity | 9% |
| O=c1oc2c(O)c(O)cc3c(=O)oc4c(O)c(O)cc1c4c23 | Genome polyprotein, protease (Hepatitis C virus genotype 1b, UniProt Q9WMX2) | enzyme activity, inhibitor, fluorescence | – | IC90 | < 10 µM |
| CS(=O)(=O)c1cccc(Nc2ccnc3ccc(C(F)(F)F)cc23)c1 | GAK | thermal stability, DSF | 10 µM | ΔTm | 0.3 °C |
| CCN(O)N=Nc1ccc(S(=O)(=O)Nc2cc(C)on2)cc1 | AMY2 | enzyme activity, inhibitor | 20 µg/mL | inhibition | 26.3% |
| N#Cc1ccccc1Nc1ccnc2ccc(C(F)(F)F)cc12 | GAK | thermal stability, DSF | 10 µM | ΔTm | 0.6 °C |
| Cc1cc(NS(=O)(=O)c2ccc(N=NN(C)O)cc2)no1 | AMY2 | enzyme activity, inhibitor | 20 µg/mL | inhibition | 10.5% |
| CC(C)(C)n1nnc([C@H](CCCNC(=N)CF)NC(=O)c2ccccc2)n1 | PADI3 | enzyme activity, inhibitor | – | kinact/KI | 8.67 M⁻¹ s⁻¹ |
| C[C@@H]1CN(c2ccc3ncc(-c4ccc5[nH]nc(C6CC6)c5c4)n3n2)C[C@H](C)O1 | Cyclin-dependent kinase 19 (CDK19, Homo sapiens, UniProt Q9BWU1) | binding, competition with immobilised ligand | 50 nM | remaining binding | 90% |
| COc1cc(Cl)c(C(=O)N[C@@H](CN[C@H]2CC[C@@H](N)CC2)Cc2ccc(C#N)cc2)cc1-c1ccc(CN[C@H](C)c2ccc(C)cc2)o1 | RIPK1 | enzyme activity, inhibitor | 1 µM | remaining activity | 96% |
| Cc1noc(NS(=O)(=O)c2ccc(N=NN(C)O)cc2)c1C | AMY2 | enzyme activity, inhibitor | 20 µg/mL | inhibition | 21.1% |
| FC(F)(F)Oc1cccc(-c2cnc3ccc(-c4ccncc4)nn23)c1 | Eukaryotic translation initiation factor 2-alpha kinase 3 (EIF2AK3, Homo sapiens, UniProt Q9NZJ5) | enzyme activity, inhibitor, radiometric | 5 µM | activity vs control | 67% |
| COc1ccc(Nc2ncnc3ccc(C(F)(F)F)cc23)cc1 | GAK | thermal stability, DSF | 10 µM | ΔTm | 0.3 °C |
| COc1cc(C=Cc2cc(-c3ccc(N(C)C)cc3)nc(O)n2)ccc1O | AMY2 | enzyme activity, inhibitor, absorbance | 10 µg/mL | inhibition | 82.6% |
| Cc1ccc(C(=O)Nc2ccc(CN3CCN(C)CC3)c(C(F)(F)F)c2)cc1C#Cc1cnc2cccnn12 | RIPK1 | enzyme activity, inhibitor | 23.5 nM | remaining activity | 86% |

| SMILES | target | assay | setting | endpoint | value |
| --- | --- | --- | --- | --- | --- |
| COc1ccc(Nc2ccnc3ccc(C(F)(F)F)cc23)cc1OC | GAK | thermal stability, DSF | 10 µM | ΔTm | 3.4 °C |
| Cc1noc(NS(=O)(=O)c2ccc(N=NN(O)c3ccccc3)cc2)c1C | AMY2 | enzyme activity, inhibitor | 240 µg/mL | inhibition | 63.2% |
| C=CC(=O)Nc1cccc(-c2noc([C@@]3(C)CCCc4sc(N)c(C#N)c43)n2)c1 | KRAS G12C | cell-free assay | – | kinact | 0.000185 s⁻¹ |
| O=C(O)CCC(=O)C(=O)O | Lysine-specific demethylase 4D (KDM4D, Homo sapiens, UniProt Q6B0I6) | enzyme activity, substrate | – | Km | 6.9 µM |
| N=C(CF)NCCC[C@H](NC(=O)c1ccccc1)c1nn[nH]n1 | PADI3 | enzyme activity, inhibitor | – | kinact/KI | 7.25 M⁻¹ s⁻¹ |
| NCc1ccc(F)cc1 | Maoa | enzyme activity, substrate | pH 7.5 | Km | 174 µM |
| CS(=O)(=O)c1ccc(Nc2ccnc3ccc(C(F)(F)F)cc23)cc1 | GAK | thermal stability, DSF | 10 µM | ΔTm | 0.2 °C |
| CC(C)(C)n1nnc([C@H](CCCNC(=N)CF)NC(=O)c2ccc(-c3ccccc3)cc2)n1 | PADI3 | enzyme activity, inhibitor | – | kinact/KI | 11.7 M⁻¹ s⁻¹ |
| Cc1cccc(N(O)N=Nc2ccc(S(=O)(=O)Nc3onc(C)c3C)cc2)c1 | AMY2 | enzyme activity, inhibitor | 120 µg/mL | inhibition | 31.6% |
| COc1cc(C=CC(=O)CC(c2ccc([N+](=O)[O-])cc2)n2ccnc2)ccc1O (stereo not shown) | AMY2 | enzyme activity, inhibitor, absorbance | 2.5 µg/mL | inhibition | 62.6% |
| COc1cc(Nc2ncnc3ccc(C(F)(F)F)cc23)cc(OC)c1 | GAK | thermal stability, DSF | 10 µM | ΔTm | 0.7 °C |
| Cc1ccc(C(=O)NCc2ccsc2)cc1C#Cc1cn(C(C)C)c2ncnc(N)c12 | RIPK1 | enzyme activity, inhibitor | 1 µM | activity vs control | 30% |
| NCc1ccc(Br)cc1 | Maoa | enzyme activity, substrate | pH 7.5 | Km | 34 µM |
| CCCN(O)N=Nc1ccc(S(=O)(=O)Nc2cc(C)on2)cc1 | AMY2 | enzyme activity, inhibitor | 20 µg/mL | inhibition | 10.5% |
| CC(C)(C)n1nnc([C@H](CCCNC(=N)CF)NC(=O)c2ccccc2C(=O)O)n1 | PADI3 | enzyme activity, inhibitor | – | kinact/KI | 261 M⁻¹ s⁻¹ |
| C=CC(=O)Nc1ccc(-c2noc([C@@]3(C)CCCc4sc(N)c(C#N)c43)n2)cc1 | KRAS G12C | cell-free assay, inhibitor | – | kinact | 0.000194 s⁻¹ |
| N=C(CCl)NCCC[C@H](NC(=O)c1ccc(-c2ccccc2)cc1)c1nn[nH]n1 | PADI3 | enzyme activity, inhibitor | – | kinact/KI | 131 M⁻¹ s⁻¹ |
| FC(F)(F)c1ccc2nccc(Nc3ccc4c(c3)OCO4)c2c1 | GAK | thermal stability, DSF | 10 µM | ΔTm | 3.2 °C |
| Nc1ncnc2occ(-c3ccc(NC(=O)Nc4cc(C(F)(F)F)ccc4F)cc3)c12 | RIPK1 | cell-free assay, inhibitor | 20 µM | remaining signal | 0% |
| Cc1cccc(N(O)N=Nc2ccc(S(=O)(=O)Nc3nccs3)cc2)c1 | AMY2 | enzyme activity, inhibitor | 60 µg/mL | inhibition | 21.1% |
